Laboratory results: ChEMBL document CHEMBL2321690, “New betulinic acid derivatives for bevirimat-resistant human immunodeficiency virus type-1” (J Med Chem, 2013)

Legend:
[1] = test system: Human immunodeficiency virus 1; assay: Antiviral activity against 0.001 MOI bevirimat-resistant Human immunodeficiency virus 1 NL4-3 harboring gag V370A mutant infected in human MT4 cells assessed as inhibition of viral replication measured 4 days post infection by ELISA; format: functional, organism-based; conditions: Human immunodeficiency virus 1, NL4-3, MT4, 96 h
How it was run: (§1)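 Mutations introduced into pNL4-3 by site-directed mutagenesis. MT4 cells infected with wild-type NL4-3 or resistant variant at 0.001 TCID50/cell in presence of graded compound concentrations. Supernatant p24 measured by ELISA on day 4 post-infection. IC50 is the concentration reducing p24 by 50%, reported as mean ± SD with the number of tests given per value.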

[2] = test system: MT4; assay: Cytotoxicity against human MT4 cells for 4 days; format: cell-based; conditions: mt4, 96 h
How it was run: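 MT4 cells cultured with various compound concentrations for 4 days. Viability read by a CytoTox-Glo luminescent cytotoxicity assay. CC50 is the concentration reducing viable cells by 50%.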

[3] = test system: Human immunodeficiency virus 1; assay: Antiviral activity against 0.001 MOI wild type Human immunodeficiency virus 1 NL4-3 infected in human MT4 cells assessed as inhibition of viral replication measured 4 days post infection by ELISA; format: functional, organism-based; conditions: Human immunodeficiency virus 1, NL4-3, MT4, 96 h; how it was run: as §1

Compound | IC50 [1] [nM] | CC50 [2] [nM] | IC50 [3] [nM]
C=C(C)[C@@H]1CC[C@]2(C(=O)NCCCCCCCCC(=O)NCC(=O)O)CC[C@]3(C)[C@H](CC[C@@H]4[C@@]5(C)CC[C@H](OC(=O)CC(C)(C)C(=O)O)C(C)(C)[C@@H]5CC[C@]43C)[C@@H]12 | 480 | > 10000 | 40
C=C(C)[C@@H]1CC[C@]2(C(=O)NCCCCCCCCC(=O)N[C@@H](CCC(=O)OC)C(=O)OC)CC[C@]3(C)[C@H](CC[C@@H]4[C@@]5(C)CC[C@H](OC(=O)CC(C)(C)C(=O)O)C(C)(C)[C@@H]5CC[C@]43C)[C@@H]12 | 2160 | > 10000 | 180
C=C(C)[C@@H]1CC[C@]2(C(=O)NCCCCCCCCCNC(=O)[C@H](C)NC(=O)OC(C)(C)C)CC[C@]3(C)[C@H](CC[C@@H]4[C@@]5(C)CC[C@H](OC(=O)CC(C)(C)C(=O)O)C(C)(C)[C@@H]5CC[C@]43C)[C@@H]12 | 1580 | > 10000 | 50
C=C(C)[C@@H]1CC[C@]2(C(=O)NCCCCCCCCNC(=O)[C@H](CCC#N)NC(=O)OC(C)(C)C)CC[C@]3(C)[C@H](CC[C@@H]4[C@@]5(C)CC[C@H](OC(=O)CC(C)(C)C(=O)O)C(C)(C)[C@@H]5CC[C@]43C)[C@@H]12 | 330 | > 10000 | 30
C=C(C)[C@@H]1CC[C@]2(C(=O)NCCCCCCCNC(=O)[C@H](C)NC(=O)OC(C)(C)C)CC[C@]3(C)[C@H](CC[C@@H]4[C@@]5(C)CC[C@H](OC(=O)CC(C)(C)C(=O)O)C(C)(C)[C@@H]5CC[C@]43C)[C@@H]12 | 370 | 7900 | 10
C=C(C)[C@@H]1CC[C@]2(C(=O)NCCCCCCCC(=O)N[C@@H](CCC(N)=O)C(=O)OC)CC[C@]3(C)[C@H](CC[C@@H]4[C@@]5(C)CC[C@H](OC(=O)CC(C)(C)C(=O)O)C(C)(C)[C@@H]5CC[C@]43C)[C@@H]12 | > 5000 | > 10000 | 50
C=C(C)[C@@H]1CC[C@]2(C(=O)NCCCCCCCCC(=O)N[C@@H](CCC(N)=O)C(=O)OC(C)(C)C)CC[C@]3(C)[C@H](CC[C@@H]4[C@@]5(C)CC[C@H](OC(=O)CC(C)(C)C(=O)O)C(C)(C)[C@@H]5CC[C@]43C)[C@@H]12 | 810 | > 10000 | 10
C=C(C)[C@@H]1CC[C@]2(C(=O)NCCCCCCCCC(=O)N[C@@H](C)C(=O)OC)CC[C@]3(C)[C@H](CC[C@@H]4[C@@]5(C)CC[C@H](OC(=O)CC(C)(C)C(=O)O)C(C)(C)[C@@H]5CC[C@]43C)[C@@H]12 | 420 | > 10000 | 10
C=C(C)[C@@H]1CC[C@]2(C(=O)NCCCCCCCCCC(=O)N[C@@H](CCC(N)=O)C(=O)OC)CC[C@]3(C)[C@H](CC[C@@H]4[C@@]5(C)CC[C@H](OC(=O)CC(C)(C)C(=O)O)C(C)(C)[C@@H]5CC[C@]43C)[C@@H]12 | 700 | > 10000 | 100
C=C(C)[C@@H]1CC[C@]2(C(=O)NCCCCCCCCCNC(=O)[C@H](CC(N)=O)NC(=O)OC(C)(C)C)CC[C@]3(C)[C@H](CC[C@@H]4[C@@]5(C)CC[C@H](OC(=O)CC(C)(C)C(=O)O)C(C)(C)[C@@H]5CC[C@]43C)[C@@H]12 | 340 | 8300 | 40
C=C(C)[C@@H]1CC[C@]2(C(=O)NCCCCCCCNC(=O)[C@H](CCC(N)=O)NC(=O)OC(C)(C)C)CC[C@]3(C)[C@H](CC[C@@H]4[C@@]5(C)CC[C@H](OC(=O)CC(C)(C)C(=O)O)C(C)(C)[C@@H]5CC[C@]43C)[C@@H]12 | 2600 | > 10000 | 10
C=C(C)[C@@H]1CC[C@]2(C(=O)NCCCCCCCCC(=O)N3CCC[C@H]3C(=O)OC)CC[C@]3(C)[C@H](CC[C@@H]4[C@@]5(C)CC[C@H](OC(=O)CC(C)(C)C(=O)O)C(C)(C)[C@@H]5CC[C@]43C)[C@@H]12 | 880 | > 10000 | 100
C=C(C)[C@@H]1CC[C@]2(C(=O)NCCCCCCCCCNC(=O)[C@H](CCC(N)=O)NC(=O)OC(C)(C)C)CC[C@]3(C)[C@H](CC[C@@H]4[C@@]5(C)CC[C@H](OC(=O)CC(C)(C)C(=O)O)C(C)(C)[C@@H]5CC[C@]43C)[C@@H]12 | 1200 | > 10000 | 20
C=C(C)[C@@H]1CC[C@]2(C(=O)NCCCCCCCCC(=O)NCC(=O)OC)CC[C@]3(C)[C@H](CC[C@@H]4[C@@]5(C)CC[C@H](OC(=O)CC(C)(C)C(=O)O)C(C)(C)[C@@H]5CC[C@]43C)[C@@H]12 | 1510 | > 10000 | 10
C=C(C)[C@@H]1CC[C@]2(C(=O)NCCCCCCCCC(=O)N[C@H](C(=O)OC)[C@@H](C)CC)CC[C@]3(C)[C@H](CC[C@@H]4[C@@]5(C)CC[C@H](OC(=O)CC(C)(C)C(=O)O)C(C)(C)[C@@H]5CC[C@]43C)[C@@H]12 | 2780 | > 10000 | 40
C=C(C)[C@@H]1CC[C@]2(C(=O)NCCCCCCCCC(=O)N[C@@H](Cc3ccccc3)C(=O)OC)CC[C@]3(C)[C@H](CC[C@@H]4[C@@]5(C)CC[C@H](OC(=O)CC(C)(C)C(=O)O)C(C)(C)[C@@H]5CC[C@]43C)[C@@H]12 | 1290 | > 10000 | 70
C=C(C)[C@@H]1CC[C@]2(C(=O)NCCCCCCCCC(=O)NCC#N)CC[C@]3(C)[C@H](CC[C@@H]4[C@@]5(C)CC[C@H](OC(=O)CC(C)(C)C(=O)O)C(C)(C)[C@@H]5CC[C@]43C)[C@@H]12 | 460 | 6490 | 30
C=C(C)[C@@H]1CC[C@]2(C(=O)NCCCCCCCCNC(=O)[C@H](C)NC(=O)OC(C)(C)C)CC[C@]3(C)[C@H](CC[C@@H]4[C@@]5(C)CC[C@H](OC(=O)CC(C)(C)C(=O)O)C(C)(C)[C@@H]5CC[C@]43C)[C@@H]12 | 920 | > 10000 | 20
C=C(C)[C@@H]1CC[C@]2(C(=O)NCCCCCCCCNC(=O)[C@@H](NC(=O)OC(C)(C)C)C(C)C)CC[C@]3(C)[C@H](CC[C@@H]4[C@@]5(C)CC[C@H](OC(=O)CC(C)(C)C(=O)O)C(C)(C)[C@@H]5CC[C@]43C)[C@@H]12 | 330 | > 10000 | 150
C=C(C)[C@@H]1CC[C@]2(C(=O)NCCCCCCCCC(=O)N[C@@H](CCC(N)=O)C(=O)OCc3ccccc3)CC[C@]3(C)[C@H](CC[C@@H]4[C@@]5(C)CC[C@H](OC(=O)CC(C)(C)C(=O)O)C(C)(C)[C@@H]5CC[C@]43C)[C@@H]12 | 2540 | > 10000 | 40
C=C(C)[C@@H]1CC[C@]2(C(=O)NCCCCCCCCNC(=O)[C@@H]3CCCN3C(=O)OC(C)(C)C)CC[C@]3(C)[C@H](CC[C@@H]4[C@@]5(C)CC[C@H](OC(=O)CC(C)(C)C(=O)O)C(C)(C)[C@@H]5CC[C@]43C)[C@@H]12 | 950 | > 10000 | 40
C=C(C)[C@@H]1CC[C@]2(C(=O)N3CCN(CCCCC(=O)O)CC3)CC[C@]3(C)[C@H](CC[C@@H]4[C@@]5(C)CC[C@H](OC(=O)CC(C)(C)C(=O)O)C(C)(C)[C@@H]5CC[C@]43C)[C@@H]12 | > 3300 | > 10000 | 6
C=C(C)[C@@H]1CC[C@]2(C(=O)NCCCCCCCCC(=O)N[C@H](C(=O)OC)C(C)C)CC[C@]3(C)[C@H](CC[C@@H]4[C@@]5(C)CC[C@H](OC(=O)CC(C)(C)C(=O)O)C(C)(C)[C@@H]5CC[C@]43C)[C@@H]12 | 1240 | > 10000 | 10
C=C(C)[C@@H]1CC[C@]2(C(=O)NCCCCCCC(=O)N[C@@H](CCC(N)=O)C(=O)OC)CC[C@]3(C)[C@H](CC[C@@H]4[C@@]5(C)CC[C@H](OC(=O)CC(C)(C)C(=O)O)C(C)(C)[C@@H]5CC[C@]43C)[C@@H]12 | 2460 | > 10000 | 50
C=C(C)[C@@H]1CC[C@]2(C(=O)NCCCCCCCCC(=O)NCCC#N)CC[C@]3(C)[C@H](CC[C@@H]4[C@@]5(C)CC[C@H](OC(=O)CC(C)(C)C(=O)O)C(C)(C)[C@@H]5CC[C@]43C)[C@@H]12 | 330 | > 10000 | 150
C=C(C)[C@@H]1CC[C@]2(C(=O)NCCCCCCCCNC(=O)[C@H](CCC(N)=O)NC(=O)OC(C)(C)C)CC[C@]3(C)[C@H](CC[C@@H]4[C@@]5(C)CC[C@H](OC(=O)CC(C)(C)C(=O)O)C(C)(C)[C@@H]5CC[C@]43C)[C@@H]12 | 360 | > 10000 | 30
C=C(C)[C@@H]1CC[C@]2(C(=O)NCCCCCCCCCNC(=O)CNC(=O)OC(C)(C)C)CC[C@]3(C)[C@H](CC[C@@H]4[C@@]5(C)CC[C@H](OC(=O)CC(C)(C)C(=O)O)C(C)(C)[C@@H]5CC[C@]43C)[C@@H]12 | 1040 | > 10000 | 20
C=C(C)[C@@H]1CC[C@]2(C(=O)NCCCCCCCCC(=O)N(C)CC#N)CC[C@]3(C)[C@H](CC[C@@H]4[C@@]5(C)CC[C@H](OC(=O)CC(C)(C)C(=O)O)C(C)(C)[C@@H]5CC[C@]43C)[C@@H]12 | 2080 | > 10000 | 40
